# Legend:
# [1] = AUCextra in C57BL/6J mouse at 9.103 mg/kg, ip administered as single dose measured up to 24 hrs; type: ADME, organism-based; conditions: in vivo
# Method in brief: (§1)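 Single intraperitoneal dose in male C57BL/6J mice (12 per route). Tail-vein blood was collected under sodium heparin for plasma, with 3 mice sampled at each pair of times: 0.083/2, 0.25/4, 0.5/8 and 1/24 h. F denotes bioavailability.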
# [2] = Toxicity in C57BL/6 mouse assessed as change in body weight at 100 mg/kg, ip administered as single dose and measured after 15 days (reference value: 23.5 to 24.2 g); type: organism-based; conditions: in vivo, 360 h, time 15 day
# Method in brief: (§2)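 Female C57BL/6 mice given one IP injection of 100 µL, at 50, 100, 250 or 500 mg/kg in sterile PBS, two mice per dose; PBS-injected controls. Behaviour checked right after and at 30 min. Body weight recorded every 2–3 days for 15 days, then liver, spleen and kidneys weighed.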
# [3] = Toxicity in C57BL/6 mouse assessed as change in spleen weight at 500 mg/kg, ip administered as single dose and measured after 15 days (reference value: 0.1 to 0.2 g); type: organism-based; conditions: in vivo, 360 h, time 15 day; method in brief: as §2
# HUVEC = assay: Antiproliferative activity against human HUVEC cells assessed as decrease in cell viability at 10 uM measured after 72 hrs by MTT based colorimetric assay; type: functional
# [4] = Metabolic stability in human liver microsomes assessed as parent compound remaining incubated for 45 mins in presence of NADPH by HPLC-MS/MS analysis; type: ADME, Microsome; conditions: read-out: Stability
# Method in brief: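 Incubation with mouse or human liver microsomes for 45 min, with or without NADPH. Remaining parent compound was quantified over time by HPLC-MS/MS and expressed as % remaining; intrinsic clearance is given in μL/min/mg protein.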
# [5] = Plasma protein binding in human assessed as unbound fraction at 2 uM by rapid equilibrium dialysis based LC-MS/MS analysis; type: ADME, cell-free
# Method in brief: (§3)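 Binding was measured at 2 μM in triplicate by rapid equilibrium dialysis (8K MWCO). Quantification was by UPLC-MS/MS on a phenyl column in positive ESI MRM mode (m/z 727>567), with an ammonium formate pH 5 / 1,5-DMHA mobile phase at 50 °C. Both unbound fraction (fu) and % bound are reported.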
# [6] = Plasma protein binding in mouse at 2 uM by rapid equilibrium dialysis based LC-MS/MS analysis; type: ADME, cell-free; conditions: read-out: PPB (converted); method in brief: as §3
# [7] = Plasma protein binding in human at 2 uM by rapid equilibrium dialysis based LC-MS/MS analysis; type: ADME, cell-free; conditions: read-out: PPB (converted); method in brief: as §3
# [8] = Cmax in C57BL/6J mouse at 9.103 mg/kg, ip administered as single dose measured up to 24 hrs; type: ADME, organism-based; set-up: time < 24 hrs, dose 9.103 mg/kg, route ip; conditions: in vivo; method in brief: as §1
# [9] = AUCextra in C57BL/6J mouse at 0.711 mg/kg, iv administered as single dose measured up to 24 hrs; type: ADME, organism-based; conditions: in vivo
# Method in brief: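 Single intravenous dose. Mice were male C57BL/6J, 12 per route; tail-vein blood was collected under sodium heparin, with 3 mice sampled at each pair of times (0.083/2, 0.25/4, 0.5/8, 1/24 h). Dogs were male beagles (n=3); jugular blood was collected under K2 EDTA predose and at 0.083, 0.25, 0.5, 1, 2, 4, 6, 8 and 24 h. Plasma was prepared from the samples.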
# [10] = Toxicity in C57BL/6 mouse assessed as change in spleen weight at 50 mg/kg, ip administered as single dose and measured after 15 days (reference value: 0.1 to 0.2 g); type: organism-based; conditions: in vivo, 360 h, time 15 day; method in brief: as §2
# [11] = biological target: Prostaglandin G/H synthase 1 (Homo sapiens) (UniProt P23219); assay: Inhibition of COX1 (unknown origin) at 10 uM
smiles,measurement,setting,value
COc1ccc(-c2cc(=O)c3c(O)cc(OP(=O)([O-])[O-])c(-c4cc(-c5cc(=O)c6c(O)cc(OP(=O)([O-])[O-])cc6o5)ccc4OC)c3o2)cc1.[Na+].[Na+].[Na+].[Na+],%AUCextra,[1],1.3%
same,Activity,[2],19.5 g
same,Activity,[3],0.1 g
same,Activity,HUVEC,25%
same,remaining at 0.75 h,[4],60.8%
same,fraction unbound at 2 µM,[5],0.02
same,fraction unbound at 2 µM,[6],0.019
same,fraction unbound at 2 µM,[7],0.017
same,Cmax,[8],2.08 µg/mL
same,%AUCextra,[9],15.2%
same,Activity,[10],0.1 g
same,inhibition,[11],52.8%
